Measurements: ChEMBL document CHEMBL4229390, “Structure-guided evolution of a 2-phenyl-4-carboxyquinoline chemotype into PPARα selective agonists: New leads for oculovascular conditions” (Bioorg Med Chem Lett, 2018)
Active and inactive are the calls of the source. The rule behind the calls is not given here.

Tests used:
[1] = molecular target: T1, Peroxisome proliferator-activated receptor alpha (Homo sapiens) (UniProt Q07869); assay: Agonist activity at human PPARalpha at 5 uM after 22 to 24 hrs by luciferase reporter gene assay
T1 sequence (whole entry): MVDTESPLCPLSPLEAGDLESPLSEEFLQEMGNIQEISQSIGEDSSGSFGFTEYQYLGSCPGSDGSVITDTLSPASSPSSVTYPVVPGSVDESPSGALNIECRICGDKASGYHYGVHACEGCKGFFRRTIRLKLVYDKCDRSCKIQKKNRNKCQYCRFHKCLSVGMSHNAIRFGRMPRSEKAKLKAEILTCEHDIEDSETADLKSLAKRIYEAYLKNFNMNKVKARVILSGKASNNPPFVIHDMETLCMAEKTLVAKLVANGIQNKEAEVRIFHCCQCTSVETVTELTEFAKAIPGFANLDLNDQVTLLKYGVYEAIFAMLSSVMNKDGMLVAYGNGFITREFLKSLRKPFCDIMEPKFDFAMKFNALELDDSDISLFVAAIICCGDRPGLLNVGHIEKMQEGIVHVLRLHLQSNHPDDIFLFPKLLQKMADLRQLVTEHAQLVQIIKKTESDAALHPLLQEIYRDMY
Method in brief: (§1)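 hPPARα luciferase reporter cells; read-out via oxyluciferin production. […] Fold-induction over DMSO control ± S.E. (n = 3), single experiment.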

[2] = molecular target: T1, Peroxisome proliferator-activated receptor alpha (Homo sapiens); assay: Agonist activity at human PPARalpha at 10 uM after 22 to 24 hrs by luciferase reporter gene assay; method in brief: as §1
[3] = molecular target: T2, Peroxisome proliferator-activated receptor delta (Homo sapiens, UniProt Q03181); assay: Agonist activity at human PPARdelta after 22 to 24 hrs by luciferase reporter gene assay
T2 sequence (Q03181 whole entry): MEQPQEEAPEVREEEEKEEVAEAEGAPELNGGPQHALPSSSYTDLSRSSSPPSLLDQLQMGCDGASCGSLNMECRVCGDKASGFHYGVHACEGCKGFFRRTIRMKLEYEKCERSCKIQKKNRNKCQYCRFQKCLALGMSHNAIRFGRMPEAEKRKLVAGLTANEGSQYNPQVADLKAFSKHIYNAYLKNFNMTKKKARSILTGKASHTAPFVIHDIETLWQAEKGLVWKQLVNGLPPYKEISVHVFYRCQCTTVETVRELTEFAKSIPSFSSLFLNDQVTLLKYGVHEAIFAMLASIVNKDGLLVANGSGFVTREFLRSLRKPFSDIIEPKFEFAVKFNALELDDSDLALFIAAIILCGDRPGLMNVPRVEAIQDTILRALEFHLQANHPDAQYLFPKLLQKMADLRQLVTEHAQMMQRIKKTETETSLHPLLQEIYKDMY

[4] = molecular target: T3, Peroxisome proliferator-activated receptor gamma (Homo sapiens, UniProt P37231); assay: Agonist activity at human PPARgamma after 22 to 24 hrs by luciferase reporter gene assay
T3 sequence (P37231 whole entry): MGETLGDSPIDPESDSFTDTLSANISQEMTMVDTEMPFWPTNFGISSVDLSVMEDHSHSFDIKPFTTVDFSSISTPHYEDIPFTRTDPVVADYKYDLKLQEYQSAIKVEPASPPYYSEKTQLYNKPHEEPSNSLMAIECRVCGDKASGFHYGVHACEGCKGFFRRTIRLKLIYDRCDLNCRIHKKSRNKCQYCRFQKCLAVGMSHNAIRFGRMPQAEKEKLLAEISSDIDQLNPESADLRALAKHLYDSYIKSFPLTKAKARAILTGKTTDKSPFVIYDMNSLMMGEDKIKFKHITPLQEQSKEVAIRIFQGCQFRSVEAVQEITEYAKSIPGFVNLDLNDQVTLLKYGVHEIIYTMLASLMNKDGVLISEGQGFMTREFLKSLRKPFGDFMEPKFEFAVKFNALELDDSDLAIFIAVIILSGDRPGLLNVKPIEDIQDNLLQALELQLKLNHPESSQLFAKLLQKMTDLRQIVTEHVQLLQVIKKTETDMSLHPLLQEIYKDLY
Method in brief: (§2)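 Human PPAR luciferase reporter cell lines; luciferase read-out through oxyluciferin production. 10-point dose-response in triplicate, single experiment, giving EC50.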

[5] = molecular target: T4, Peroxisome proliferator-activated receptor alpha (Mus musculus) (UniProt P23204); assay: Agonist activity at PPARalpha in C57BL/6N mouse assessed as upregulation of PPARalpha protein expression after 24 hrs by Western blot method
T4 sequence (whole entry): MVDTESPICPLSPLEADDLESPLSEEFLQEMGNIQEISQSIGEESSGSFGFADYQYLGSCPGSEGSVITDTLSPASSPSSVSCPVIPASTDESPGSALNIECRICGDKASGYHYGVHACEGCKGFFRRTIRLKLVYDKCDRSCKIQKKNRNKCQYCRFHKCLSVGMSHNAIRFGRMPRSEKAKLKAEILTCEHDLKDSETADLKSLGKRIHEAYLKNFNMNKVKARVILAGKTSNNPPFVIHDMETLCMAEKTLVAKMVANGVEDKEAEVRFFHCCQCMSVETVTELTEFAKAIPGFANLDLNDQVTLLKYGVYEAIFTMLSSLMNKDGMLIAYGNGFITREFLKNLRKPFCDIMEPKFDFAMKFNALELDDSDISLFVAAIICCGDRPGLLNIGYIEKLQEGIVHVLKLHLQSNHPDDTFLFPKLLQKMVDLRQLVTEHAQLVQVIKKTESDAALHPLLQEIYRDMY
Method in brief: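 Mouse 661W cells exposed for 24 h. PPARα protein detected by Western blot and quantified by densitometry. Experiments performed three times in triplicate; mean ± S.D.; Student's t-test.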

[6] = molecular target: T4, Peroxisome proliferator-activated receptor alpha (Mus musculus); assay: Agonist activity at PPARalpha in C57BL/6N mouse assessed as upregulation of Acadm gene expression at 10 to 100 uM after 24 hrs by RT-PCR method
Method in brief: (§3)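 Mouse 661W cells treated for 24 h; target mRNA quantified by RT-PCR (n = 6). Reported as mean ± S.D.; group differences tested with Student's t-test.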

[7] = molecular target: T4, Peroxisome proliferator-activated receptor alpha (Mus musculus); assay: Agonist activity at PPARalpha in C57BL/6N mouse assessed as upregulation of Cpt1a gene expression at 10 to 100 uM after 24 hrs by RT-PCR method; method in brief: as §3
[8] = molecular target: T4, Peroxisome proliferator-activated receptor alpha (Mus musculus); assay: Agonist activity at PPARalpha in C57BL/6N mouse assessed as upregulation of Fabp3 gene expression at 10 to 100 uM after 24 hrs by RT-PCR method; method in brief: as §3
[9] = molecular target: T4, Peroxisome proliferator-activated receptor alpha (Mus musculus); assay: Agonist activity at PPARalpha in C57BL/6N mouse assessed as upregulation of Slc25a20 gene expression at 10 to 100 uM after 24 hrs by RT-PCR method; method in brief: as §3
[10] = species: Homo sapiens; assay: Antimigratory activity in HRCEC after 10 to 24 hrs by wound healing assay; type: functional
Method in brief: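 Wound healing (scratch) assay in human retinal capillary endothelial cells, closure assessed at 10 h and 24 h incubation. Performed three times in triplicate; mean ± S.D.; Student's t-test.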

[11] = molecular target: T5, Peroxisome proliferator-activated receptor alpha (Homo sapiens, UniProt Q07869); assay: Agonist activity at human PPARalpha after 22 to 24 hrs by luciferase reporter gene assay; method in brief: as §2
T5 sequence (Q07869 whole entry): T1 sequence (whole entry)

[12] = molecular target: T1, Peroxisome proliferator-activated receptor alpha (Homo sapiens); assay: Agonist activity at human PPARalpha after 22 to 24 hrs by luciferase reporter gene assay relative to GW590735; method in brief: as §2
[13] = molecular target: T5, Peroxisome proliferator-activated receptor alpha; assay: Agonist activity at PPARalpha (unknown origin) expressed in reporter combo cells after 36 hrs by dual luciferase reporter gene assay; type: cell-based
Method in brief: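 Human PPARα luciferase reporter cell line. Luciferase activity was read indirectly as oxyluciferin production. EC50 came from a 10-point dose-response, dosed in triplicate in a single experiment. In the initial screen, agonism was expressed as fold-induction over the DMSO control (n = 3) at 5 and 50 μM.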

Row | SMILES | Activity [1] | Activity [2] | EC50 [3] | EC50 [4] | also measured
1 | COc1ccc(COc2ccc(CNc3cccc(OC(C)(C)C(=O)O)c3)c(OCc3ccc(OC)cc3)c2)cc1 |  |  | 8.9 µM | 5.6 µM | EC50 [11]: 2.1 µM; fold change (FC) [12]: 1.4
2 | CC(C)(Oc1cccc(NCc2ccc(OCc3ccc(Cl)cc3)cc2)c1)C(=O)O | inactive | Active |  |  | 
3 | Cc1c(Cl)ccc2c(C(=O)O)cc(-c3ccccc3)nc12 |  |  |  |  | EC50 [13]: 25 to 50 µM
4 | COc1ccc(COc2ccc(CNc3cccc(C(=O)O)c3)c(OCc3ccc(OC)cc3)c2)cc1 |  |  | > 100 µM | > 100 µM | EC50 [11]: 5.1 µM; fold change (FC) [12]: 1.1
5 | O=C(O)c1cccc(NCc2ccc(OCc3ccccc3)cc2)c1 | Active | Active |  |  | 
6 | CC(C)(Oc1cccc(NCc2ccc(OCc3cc(F)cc(F)c3)cc2)c1)C(=O)O | inactive | Active |  |  | 

The next lines start with results.

Row | Activity [1] | Activity [2] | EC50 [3] | EC50 [4] | SMILES | also measured
7 | inactive | Active | 38.6 µM | 18.3 µM | COc1ccc(COc2ccc(CNc3cccc(OC(C)(C)C(=O)O)c3)cc2)cc1 | 
8 | Active |  |  |  | O=C(O)c1cccc(NCc2ccc(OCc3ccc([N+](=O)[O-])cc3)cc2)c1 | 
9 | Active |  |  |  | O=C(O)c1cccc(NCc2ccc(OCc3ccc(Cl)cc3Cl)cc2)c1 | 
10 |  |  | > 100 µM | > 100 µM | COc1ccc(COc2ccc(CNc3cccc(C(=O)O)c3)cc2)cc1 | Activity [5]: Dose-dependent effect; Activity [6]: Active; Activity [7]: Active; Activity [8]: Active; Activity [9]: Active; Activity [10]: Dose-dependent effect
11 | Active | Active |  |  | O=C(O)c1cccc(NCc2ccc(OCc3cc(F)cc(F)c3)cc2)c1 | 
12 | inactive | Active |  |  | CC(C)(Oc1cccc(NCc2ccc(OCc3ccccc3)cc2)c1)C(=O)O | 
13 | Active | Active |  |  | O=C(O)c1cccc(NCc2ccc(OCc3ccc(Cl)cc3)cc2)c1 | 
